Assay results as given in PMC8273112 (ACS Infectious Diseases, 2021).
Structures can show the parent of a compound that is named as a salt. Where two headings read alike, the source gives them in different places.

How the values were obtained:
[1] = tested on: Plasmodium falciparum strain Dd2; assay: SYBR Green growth inhibition assay, P. falciparum Dd2; type: cell-based; conditions: Plasmodium falciparum
[2] = tested on: Plasmodium falciparum strain D6; assay: SYBR Green growth inhibition assay, P. falciparum D6; type: cell-based; conditions: Plasmodium falciparum, D6, 72 h, read-out: IC50 D6
[3] = tested on: P. falciparum strain Tm90–C2B; assay: SYBR Green growth inhibition assay, P. falciparum Tm90-C2B; type: cell-based, Plasmodium falciparum; conditions: Plasmodium falciparum, TM90, 72 h, read-out: IC50 Tm90–C2B
Procedure, shortened: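 Human erythrocytes (≤28 days old), 2% hematocrit, asynchronous culture at 0.2% initial parasitemia, in RPMI-1640 with HEPES, hypoxanthine, glucose, glutamine and Albumax II. 2-fold serial dilution starting at 20 μM, quadruplicate. Incubated 72 h at 37 °C under 5% O2/5% CO2/90% N2. SYBR Green I dye-detergent added for at least 1 h in the dark; fluorescence read at 497/520 nm, normalized to untreated wells, plotted against log concentration.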

[4] = tested on: P. falciparum A6 (SB1-A6); assay: SYBR Green growth inhibition assay, P. falciparum A6; type: cell-based, Plasmodium falciparum; conditions: Plasmodium falciparum, 72 h, read-out: IC50 A6
Procedure, shortened: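 Asynchronous parasites grown in human erythrocytes in RPMI-1640 with HEPES, hypoxanthine and Albumax II under 5% O2/5% CO2/90% N2 at 37 °C. Test compound in 2-fold serial dilution from 20 μM, run in quadruplicate, at 2% hematocrit and 0.2% starting parasitemia for 72 h. SYBR Green I lysis dye added for ≥1 h in the dark. Fluorescence read at 497/520 nm, normalized to untreated wells and plotted against log concentration.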

[5] = Murine microsomal stability; type: in vitro ADME; conditions: mouse, pooled murine liver microsomes; for half-life at 1 μM: pH 7.4, murine microsomal stability, t1/2, 1 μM, 0.5 mg/mL protein, 37 °C, 1 h, NADPH; for CLint scaled at 1 μM: pH 7.4
Plasmodium yoelii = assay: Modified 4-day Peters test, murine malaria; type: in vivo, Plasmodium yoelii in mice
[6] = oral gavage days 1–4, parasitemia day 5, mice

Row | SMILES | IC50 ([1]; DD2, 72 h, read-out: IC50 Dd2) | IC50 [2] | IC50 [3] | IC50 [4] | half-life at 1 μM [5] | CLint scaled at 1 μM [5] | P. yoelii ED90 (Plasmodium yoelii; [6]) | IC50 ([1]; DD2, 48 h, read-out: IC50 Dd2, 48 h) | IC50 ([1]; DD2, 72 h, read-out: IC50 Dd2, 72 h) | IC50 ([1]; DD2, 96 h, read-out: IC50 Dd2, 96 h) | P. yoelii ED50 (Plasmodium yoelii; [6]) | P. yoelii NRD (nonrecrudescence dose, cure dose) (Plasmodium yoelii; oral gavage up to 25 mg/kg/day, no parasites at day 30)
1 | N=C(N/N=C/c1cccc(OC(F)(F)F)c1)N/N=C/c1cccc(OC(F)(F)F)c1 [Compound 15, 2,2′-Bis[(3-trifluoromethoxyphenyl)methylene]carbonimidic Dihydrazide Hydrochloride] | 1570 nM | 670 nM | 2990 nM | 689 nM | – | – | – | – | – | – | – | –
2 | N=C(N/N=C/c1ccccc1)N/N=C/c1ccccc1 [Compound 24, 2,2′-Bis(phenylmethylene)carbonimidic Dihydrazide Hydrochloride] | 4300 nM | 705 nM | > 5000 nM | 581 nM | – | – | – | – | – | – | – | –
3 | N=C(N/N=C/c1ccc(N2CCOCC2)cc1)N/N=C/c1ccc(N2CCOCC2)cc1 [Compound 33, 2,2′-Bis[(4-morpholinophenyl)methylene]carbonimidic Dihydrazide Hydrochloride] | 329 nM | 131 nM | 295 nM | 116 nM | – | – | – | – | – | – | – | –
4 | O=C(c1ccc(F)cc1)C1CCN(CCn2c(=O)[nH]c3ccccc3c2=O)CC1 [ketanserin, reference compound] | – | – | – | – | 0.241 h | – | – | – | – | – | – | –
5 | N=C(N/N=C/c1ccccc1OC(F)(F)F)N/N=C/c1ccccc1OC(F)(F)F [Compound 14, 2,2′-Bis[(2-trifluoromethoxyphenyl)methylene]carbonimidic Dihydrazide Hydrochloride] | 2330 nM | 1080 nM | > 5000 nM | 391 nM | – | – | – | – | – | – | – | –
6 | N=C(N/N=C/c1ccccc1Cl)N/N=C/c1ccccc1Cl [Compound 5, 2,2′-Bis[(2-chlorophenyl)methylene]carbonimidic Dihydrazide Hydrochloride] | 961 nM | 334 nM | 1220 nM | 348 nM | – | – | – | – | – | – | – | –
7 | N=C(N/N=C/c1cccc(Cl)c1)N/N=C/c1cccc(Cl)c1 [Compound 6, 2,2′-Bis[(3-chlorophenyl)methylene]carbonimidic Dihydrazide Hydrochloride] | 567 nM | 202 nM | 664 nM | 237 nM | – | – | – | – | – | – | – | –
8 | N=C(N/N=C/c1ccc(F)cc1)N/N=C/c1ccc(F)cc1 [Compound 4, 2,2′-Bis[(4-fluorophenyl)methylene]carbonimidic Dihydrazide Hydrochloride] | 3790 nM | 1020 nM | 4900 nM | 369 nM | – | – | – | – | – | – | – | –
9 | N=C(N/N=C/c1ccc(OC(F)F)cc1)N/N=C/c1ccc(OC(F)F)cc1 [Compound 18, 2,2′-Bis[(4-difluoromethoxyphenyl)methylene]carbonimidic Dihydrazide Hydrochloride] | 191 nM | 71 nM | 193 nM | 87 nM | – | – | – | – | – | – | – | –
10 | Cc1ccc(/C=N/NC(=N)N/N=C/c2ccc(C)cc2)cc1 [Compound 10, 2,2′-Bis[(4-methylphenyl)methylene]carbonimidic Dihydrazide Hydrochloride] | 2430 nM | 905 nM | 2530 nM | > 5000 nM | – | – | – | – | – | – | – | –
11 | COc1ccc(/C=N/NC(=N)N/N=C/c2ccc(OC)cc2)cc1 [Compound 11, 2,2′-Bis[(4-methoxyphenyl)methylene]carbonimidic Dihydrazide Hydrochloride] | 1600 nM | 263 nM | > 5000 nM | 289 nM | – | – | – | – | – | – | – | –
12 | N=C(N/N=C/c1cccc(F)c1)N/N=C/c1cccc(F)c1 [Compound 3, 2,2′-Bis[(3-fluorophenyl)methylene]carbonimidic Dihydrazide Hydrochloride] | > 5000 nM | 767 nM | > 5000 nM | 426 nM | – | – | – | – | – | – | – | –
13 | N=C(N/N=C/c1ccccc1)N/N=C/c1ccccc1F [Compound 38, 2-(Phenylmethylene)-2′-[(2-Fluorophenyl)methylene]carbonimidic Dihydrazide Hydrochloride] | 2200 nM | 1030 nM | > 5000 nM | 833 nM | – | – | – | – | – | – | – | –
14 | N=C(N/N=C/c1ccc(C(F)(F)F)cc1)N/N=C/c1ccc(C(F)(F)F)cc1 [Compound 12, 2,2′-Bis[(4-trifluoromethylphenyl)methylene]carbonimidic Dihydrazide Hydrochloride] | 1540 nM | 614 nM | 2740 nM | 567 nM | – | – | – | – | – | – | – | –
15 | N=C(N/N=C/c1ccccc1Br)N/N=C/c1ccccc1Br [Compound 7, 2,2′-Bis[(2-bromophenyl)methylene]carbonimidic Dihydrazide Hydrochloride] | 715 nM | 280 nM | 974 nM | 876 nM | – | – | – | – | – | – | – | –
16 | N#Cc1ccccc1/C=N/NC(=N)N/N=C/c1ccccc1C#N [Compound 20, 2,2′-Bis[(2-cyanophenyl)methylene]carbonimidic Dihydrazide Hydrochloride] | 2100 nM | 1020 nM | 1990 nM | 969 nM | – | – | – | – | – | – | – | –
17 | Cl.N#Cc1cc(/C=N/NC(=N)N/N=C/c2ccc(F)c(C#N)c2)ccc1F [Compound 1, 2,2′-Bis[(3-cyano-4-fluorophenyl)methylene]carbonimidic Dihydrazide Hydrochloride] | 12 nM | 4 nM | 16 nM | 14 nM | > 2.5 h | 29.3 mL/min/kg | 0.28 mg/kg/day | – | – | – | – | –
18 | CN(C)c1ccc(/C=N/NC(=N)N/N=C/c2ccc(N(C)C)cc2)cc1 [Compound 28, 2,2′-Bis[(4-dimethylaminophenyl)methylene]carbonimidic Dihydrazide Hydrochloride] | 264 nM | 118 nM | 213 nM | 122 nM | – | – | – | – | – | – | – | –
19 | N=C(N/N=C/c1cccc(Br)c1)N/N=C/c1cccc(Br)c1 [Compound 8, 2,2′-Bis[(3-bromophenyl)methylene]carbonimidic Dihydrazide Hydrochloride] | 1520 nM | 572 nM | 1840 nM | 502 nM | – | – | – | – | – | – | – | –
20 | Cl.N=C(N/N=C/c1ccc(OC(F)(F)F)cc1)N/N=C/c1ccc(OC(F)(F)F)cc1 [Compound 16, 2,2′-Bis[(4-trifluoromethoxyphenyl)methylene]carbonimidic Dihydrazide Hydrochloride] | 83 nM | 39 nM | 114 nM | 52 nM | > 2.5 h | 31.7 mL/min/kg | 3.7 mg/kg/day | 410 nM | 195 nM | 192 nM | 1.2 mg/kg/day | 12.5 mg/kg/day
21 | N=C(N/N=C/c1ccccc1F)N/N=C/c1ccccc1F [Compound 2, 2,2′-Bis[(2-fluorophenyl)methylene]carbonimidic Dihydrazide Hydrochloride] | 4590 nM | 2870 nM | > 5000 nM | 1890 nM | – | – | – | – | – | – | – | –
22 | N=C(N/N=C/c1ccc(Br)cc1)N/N=C/c1ccc(Br)cc1 [Compound 9, 2,2′-Bis[(4-bromophenyl)methylene]carbonimidic Dihydrazide Hydrochloride] | 876 nM | 277 nM | 899 nM | 269 nM | – | – | – | – | – | – | – | –
